{
  "source": "ChEMBL document CHEMBL1649480",
  "about": "“Farnesol-induced apoptosis in Candida albicans” (2009)",
  "key": {"Candida albicans [1]": {"tested_on": "Candida albicans", "assay": "Downregulation of Phosphoglycerate mutase expression in Candida albicans SC5314 at 40 uM after 24 hrs by MALDI-TOF MS", "format": "functional, organism-based", "procedure,_shortened": "(§1)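 Overnight YNB-glucose SC5314 culture, PBS-washed, adjusted to OD600 0.1 and treated 24 h with 40 or 200 μM farnesol (methanol in controls). Proteomes were compared with untreated cells by 2D SDS-PAGE and MALDI-TOF MS, searched against NCBI nonredundant database. Spots were counted as changed at ≥1.5-fold in three independent experiments.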"}, "Candida albicans [2]": {"tested_on": "Candida albicans", "assay": "Induction of ROS accumulation in mitochondria of Candida albicans SC5314 at 40 uM after 3 hrs by Fluorescence analysis", "format": "functional", "procedure,_shortened": "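Cells were exposed 3 h to 40, 100 or 200 μM farnesol, with methanol control and H2O2 positive control. Washed cells were stained 30 min in the dark with a mix of dichlorodihydrofluorescein diacetate, propidium iodide and calcofluor white, then washed and viewed by confocal microscopy. % green (ROS) cells of all cells was scored, with red (necrotic) cells scored separately.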"}, "Candida albicans [3]": {"tested_on": "Candida albicans", "assay": "Induction of apoptosis in Candida albicans SC5314 assessed as activation of caspase activity at 100 uM after 3 hrs by Fluorescence analysis", "format": "functional", "procedure,_shortened": "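SC5314 grown overnight at 30°C (120 rpm) in yeast nitrogen base pH 7.0 with 50 mM glucose, PBS-washed, set to OD600 0.1, then exposed to farnesol (40, 100, 200 μM; methanol diluent). Active caspases detected in situ with a FLICA kit per the manufacturer; green cells imaged by confocal microscopy (Cy2/Cy3). Controls: methanol vehicle and hydrogen peroxide. Done on three or more occasions.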"}, "Candida albicans [4]": {"tested_on": "Candida albicans", "assay": "Upregulation of Putative mitochondrial […] expression in Candida albicans SC5314 at 200 uM after 24 hrs by MALDI-TOF MS", "format": "functional, organism-based", "procedure,_shortened": "(§2)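 SC5314 grown overnight at 30°C, 120 rpm, in yeast nitrogen base (pH 7.0) with 50 mM glucose. Cells were washed in PBS and adjusted to OD600 0.1, then treated 24 h with farnesol from a methanol dilution; controls received methanol. Proteomes of treated and untreated cells were compared by 2-D SDS-PAGE and MALDI-TOF MS, with ProFound searches of the NCBI nonredundant database. Spots changed at least 1.5-fold in three independent experiments were counted.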"}, "Candida albicans [5]": {"tested_on": "Candida albicans", "assay": "Downregulation of Enolase expression in Candida albicans SC5314 at 40 uM after 24 hrs by MALDI-TOF MS", "format": "functional, organism-based", "procedure,_shortened": "as §1"}, "Candida albicans [6]": {"tested_on": "Candida albicans", "assay": "Downregulation of NADH:quinone oxidoreductase expression in Candida albicans SC5314 at 200 uM after 24 hrs by MALDI-TOF MS", "format": "functional, organism-based", "procedure,_shortened": "as §1"}, "Candida albicans [7]": {"tested_on": "Candida albicans", "assay": "Downregulation of Glyceraldehyde-3-phosphate dehydrogenase expression in Candida albicans SC5314 at 40 uM after 24 hrs by MALDI-TOF MS", "format": "functional, organism-based", "procedure,_shortened": "as §1"}, "Candida albicans [8]": {"tested_on": "Candida albicans", "assay": "Upregulation of Alcohol dehydrogenase expression in Candida albicans SC5314 at 40 uM after 24 hrs by MALDI-TOF MS", "format": "functional, organism-based", "procedure,_shortened": "as §1"}, "Candida albicans [9]": {"tested_on": "Candida albicans", "assay": "Upregulation of Glutathione reductase expression in Candida albicans SC5314 at 200 uM after 24 hrs by MALDI-TOF MS", "format": "functional, organism-based", "procedure,_shortened": "as §1"}, "Candida albicans [10]": {"tested_on": "Candida albicans", "assay": "Downregulation of GRE3 expression in Candida albicans SC5314 at 40 uM after 24 hrs by MALDI-TOF MS", "format": "functional, organism-based", "procedure,_shortened": "as §1"}, "Candida albicans [11]": {"tested_on": "Candida albicans", "assay": "Upregulation of Alanine/arginine aminopeptidase expression in Candida albicans SC5314 at 40 uM after 24 hrs by MALDI-TOF MS", "format": "functional, organism-based", "procedure,_shortened": "as §1"}, "Candida albicans [12]": {"tested_on": "Candida albicans", "assay": "Downregulation of carboxymethylenebutenolidase expression in Candida albicans SC5314 at 200 uM after 24 hrs by MALDI-TOF MS", "format": "functional, organism-based", "procedure,_shortened": "as §1"}, "Candida albicans [13]": {"tested_on": "Candida albicans", "assay": "Induction of apoptosis in Candida albicans SC5314 assessed as cell death level at 200 uM after 3 hrs by Fluorescence analysis", "format": "functional", "procedure,_shortened": "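Washed, OD600 0.1 SC5314 cells (overnight culture at 30°C in YNB pH 7.0 with 50 mM glucose) exposed 3 h to farnesol, with methanol vehicle and H2O2 controls. Stained 30 min in the dark with a mix of dichlorodihydrofluorescein diacetate, propidium iodide and calcofluor white, then PBS-washed. Confocal imaging; red propidium iodide-stained cells scored as a percentage of all cells.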"}, "Candida albicans [14]": {"tested_on": "Candida albicans", "assay": "Upregulation of POR1 expression in Candida albicans SC5314 at 200 uM after 24 hrs by MALDI-TOF MS", "format": "functional, organism-based", "procedure,_shortened": "as §2"}, "Candida albicans [15]": {"tested_on": "Candida albicans", "assay": "Antiproliferative activity against Candida albicans SC5314 assessed as cell killing after 24 hrs by MTS assay", "format": "functional", "procedure,_shortened": "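SC5314 grown overnight in YNB (pH 7.0) with 50 mM glucose at 30°C, 120 rpm, washed in PBS. Suspensions at 1 × 10⁷ cells/ml exposed to farnesol at final 0, 10, 40, 100, 200, 300 μM for 24 h at 30°C with shaking, with methanol vehicle controls. MTS reagent added for 4 h at 37°C, A490 read, and % killed cells calculated.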"}},
  "note": "The source made the active and inactive calls. The rule behind the calls is not given here.",
  "data": [
    {"smiles": "CC(C)=CCC/C(C)=C/CC/C(C)=C/CO", "note": "[FARNESOL]", "values": [
      {"measurement": "Activity", "setting": "Candida albicans [1]", "result": "Active"},
      {"measurement": "Activity", "setting": "Candida albicans [2]", "result": 26, "unit": "%"},
      {"measurement": "Activity", "setting": "Candida albicans [3]", "result": 13, "unit": "%"},
      {"measurement": "Activity", "setting": "Candida albicans [4]", "result": "Active"},
      {"measurement": "Activity", "setting": "Candida albicans [5]", "result": "Active"},
      {"measurement": "Activity", "setting": "Candida albicans [6]", "result": "Active"},
      {"measurement": "Activity", "setting": "Candida albicans [7]", "result": "Active"},
      {"measurement": "Activity", "setting": "Candida albicans [8]", "result": "Active"},
      {"measurement": "Activity", "setting": "Candida albicans [9]", "result": "Active"},
      {"measurement": "Activity", "setting": "Candida albicans [10]", "result": "Active"},
      {"measurement": "Activity", "setting": "Candida albicans [11]", "result": "Active"},
      {"measurement": "Activity", "setting": "Candida albicans [12]", "result": "Active"},
      {"measurement": "Activity", "setting": "Candida albicans [13]", "result": 35, "unit": "%"},
      {"measurement": "Activity", "setting": "Candida albicans [14]", "result": "Active"},
      {"measurement": "Activity", "setting": "Candida albicans [15]", "result": 60, "unit": "%"}
    ]}
  ]
}
